We go through four molecules from ChEMBL document CHEMBL3272249, “Esters of N-tert-butylarterenol. Long-acting new bronchodilators with reduced cardiac effects” (J Med Chem, 1976).

SMILES strings stand for the structures. Some results are limits rather than exact numbers.

Data set [1] relates to Canis familiaris. In words: Cardiotoxicity in spontaneously respiring dog assessed as degree of increase in heart rate at 200 mg/kg, iv relative to control. Format: toxicity, organism-based, Canis lupus familiaris. The note with it: in vivo. Also noted: dose 200 mg/kg, route intravenous. The method in brief: (§1)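 Anesthetized, spontaneously respiring dogs. Heart rate was taken from a lead II EKG, and blood pressure from the right femoral artery by transducer. The increase in heart rate (beats/min) was scored on a graded scale with more than 4 dogs per dose, and its duration was recorded. Drugs were dissolved fresh in distilled water, diluted in physiological saline and kept on ice.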

Data set [2] deals with Canis familiaris. In words: Cardiotoxicity in spontaneously respiring dog assessed as time of increase in heart rate at 200 mg/kg, iv relative to control. Format: toxicity, organism-based, Canis lupus familiaris. Also noted: dose 200 mg/kg, route intravenous. The note with it: in vivo. In a few lines:
as §1

The subject of data set [3] is Canis familiaris. In words: Bronchodilator activity in dog assessed as time of inhibition of carbachol or histamine-induced bronchoconstriction at 200 mg/kg, iv relative to control. Format: functional, Canis lupus familiaris. In a few lines:
(§2)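 Dog airway model: anesthetized, cannulated via a nonbreathing valve, with airway pressure changes recorded after iv carbachol (2–4 μg/kg) or histamine diphosphate (20–50 μg/kg) challenge, each agonist in different animals. Compounds were given iv, intraduodenally or intratracheally from fresh aqueous stocks diluted in saline. Duration (h) of inhibition of induced bronchoconstriction was followed, and the two agonist datasets were pooled.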

The subject of data set [4] is Canis familiaris. The data set is described as follows: Bronchodilator activity in dog assessed as time of inhibition of carbachol or histamine-induced bronchoconstriction at 100 to 200 mg/kg, id relative to control. The format is functional, Canis lupus familiaris. The note with it: dose mg/kg 100-200; route intraduodenal. The method in brief: as §2
The subject of data set [5] is Canis familiaris. In words: Bronchodilator activity in dog assessed as time of inhibition of carbachol or histamine-induced bronchoconstriction at 430 to 860 mg/kg, it relative to control. The format is functional, Canis lupus familiaris. The conditions noted are these: dose mg/kg 430-860; route endotracheal. In a few lines:
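Anesthetized dogs with an airway cannula and a nonbreathing valve. Bronchoconstriction was induced by iv carbachol (2–4 μg/kg) or histamine diphosphate (20–50 μg/kg) and read as change in airway pressure by transducer. Each compound was tested against both agonists in different dogs, and the results were combined and averaged. Effect is % inhibition of control constriction, with at least three dogs per dose. Drugs were dissolved fresh in distilled water, diluted in saline and kept on ice.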

In data set [6] the test system is Canis familiaris. In words: Bronchodilator activity in dog assessed as degree of inhibition of carbachol or histamine-induced bronchoconstriction at 200 mg/kg, iv relative to control. The conditions noted are these: Canis lupus familiaris. Format: functional. The method in brief:
(§3)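 Anesthetized dogs, trachea cannulated with a nonbreathing valve. Bronchoconstriction induced by iv carbachol (2–4 μg/kg) or histamine diphosphate (20–50 μg/kg) in separate animals, and airway pressure recorded by transducer. Drug stocks were made fresh in distilled water, diluted in saline and kept on ice. Read-out was percent inhibition of control constriction, averaged over at least three dogs per dose at the higher dose. Carbachol and histamine data were combined.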

The subject of data set [7] is Canis familiaris. In words: Bronchodilator activity in dog assessed as degree of inhibition of carbachol or histamine-induced bronchoconstriction at 100 to 200 mg/kg, id relative to control. Format: functional, Canis lupus familiaris. The note with it: dose mg/kg 100-200; route intraduodenal. In a few lines:
as §3

The subject of data set [8] is Canis familiaris. In words: Bronchodilator activity in dog assessed as degree of inhibition of carbachol or histamine-induced bronchoconstriction at 430 to 860 mg/kg, it relative to control. Format: functional, Canis lupus familiaris. The conditions noted are these: dose mg/kg 430-860; route endotracheal. The method in brief: as §3
The subject of data set [9] is Canis familiaris. In words: Cardiotoxicity in spontaneously respiring dog assessed as degree of increase in heart rate at 100 to 200 mg/kg, iv relative to control. The format is toxicity, organism-based, Canis lupus familiaris. Details: dose 100-200 mg/kg, route intravenous. The note with it: in vivo. In a few lines: as §1
In data set [10] the test system is Canis familiaris. In words: Cardiotoxicity in spontaneously respiring dog assessed as time of increase in heart rate at 100 to 200 mg/kg, iv relative to control. The conditions noted are these: in vivo. Also noted: dose 100-200 mg/kg, route intravenous. Format: toxicity, organism-based, Canis lupus familiaris. In a few lines: as §1
For data set [11], the system named is Canis familiaris. In words: Bronchodilator activity in dog assessed as time of inhibition of carbachol or histamine-induced bronchoconstriction at 100 to 200 mg/kg, iv relative to control. Format: functional, Canis lupus familiaris. The note with it: dose mg/kg 100-200. The method in brief: as §2
In data set [12] the test system is Canis familiaris. In words: Bronchodilator activity in dog assessed as degree of inhibition of carbachol or histamine-induced bronchoconstriction at 100 to 200 mg/kg, iv relative to control. Format: functional, Canis lupus familiaris. The note with it: dose mg/kg 100-200. In a few lines: as §3
For data set [13], the system named is Canis familiaris. In words: Cardiotoxicity in spontaneously respiring dog assessed as degree of increase in heart rate at 30 to 60 mg/kg, iv relative to control. Format: toxicity, organism-based, Canis lupus familiaris. Details: dose 30-60 mg/kg, route intravenous. The conditions noted are these: in vivo. In a few lines: as §1
For data set [14], the system named is Canis familiaris. In words: Cardiotoxicity in spontaneously respiring dog assessed as degree of increase in heart rate at 2000 to 2700 mg/kg, it relative to control. Format: toxicity, organism-based, Canis lupus familiaris. Also noted: dose 2000-2700 mg/kg, route endotracheal. The note with it: in vivo, inhaled_or_intranasal. The method in brief:
as §1

In data set [15] the test system is Canis familiaris. The data set is described as follows: Cardiotoxicity in spontaneously respiring dog assessed as time of increase in heart rate at 2000 to 2700 mg/kg, it relative to control. Format: toxicity, organism-based, Canis lupus familiaris. Also noted: dose 2000-2700 mg/kg, route endotracheal. The note with it: in vivo, inhaled_or_intranasal. In a few lines: as §1

The test system of data set [16] is Canis familiaris. The data set is described as follows: Bronchodilator activity in dog assessed as time of inhibition of carbachol or histamine-induced bronchoconstriction at 30 to 60 mg/kg, iv relative to control. Format: functional, Canis lupus familiaris. The note with it: dose mg/kg 30-60. In a few lines: as §2
Data set [17] concerns Canis familiaris. In words: Bronchodilator activity in dog assessed as time of inhibition of carbachol or histamine-induced bronchoconstriction at 2000 to 2700 mg/kg, it relative to control. Format: functional, Canis lupus familiaris. The note with it: dose mg/kg 2000-2700; route endotracheal. The method in brief:
as §2

The subject of data set [18] is Canis familiaris. In words: Bronchodilator activity in dog assessed as degree of inhibition of carbachol or histamine-induced bronchoconstriction at 30 to 60 mg/kg, iv relative to control. The conditions noted are these: dose mg/kg 30-60. Format: functional, Canis lupus familiaris. The method in brief: as §3
Data set [19] relates to Canis familiaris. In words: Bronchodilator activity in dog assessed as degree of inhibition of carbachol or histamine-induced bronchoconstriction at 2000 to 2700 mg/kg, it relative to control. Format: functional, Canis lupus familiaris. The conditions noted are these: dose mg/kg 2000-2700; route endotracheal. In a few lines: as §3
The test system of data set [20] is Canis familiaris. In words: Bronchodilator activity in dog assessed as time of inhibition of carbachol or histamine-induced bronchoconstriction at 300 to 1200 mg/kg, it relative to control. Format: functional, Canis lupus familiaris. The note with it: dose mg/kg 300-1200; route endotracheal. In a few lines: as §2
Data set [21] concerns Canis familiaris. The data set is described as follows: Bronchodilator activity in dog assessed as time of inhibition of carbachol or histamine-induced bronchoconstriction at 140 to 280 mg/kg, iv relative to control. The format is functional, Canis lupus familiaris. The note with it: dose mg/kg 140-280. The method in brief: as §2
In data set [22] the test system is Canis familiaris. The data set is described as follows: Bronchodilator activity in dog assessed as time of inhibition of carbachol or histamine-induced bronchoconstriction at 140 mg/kg, id relative to control. Format: functional, Canis lupus familiaris. The conditions noted are these: route intraduodenal. In a few lines: as §2
For data set [23], the system named is Canis familiaris. In words: Bronchodilator activity in dog assessed as degree of inhibition of carbachol or histamine-induced bronchoconstriction at 300 to 1200 mg/kg, it relative to control. The note with it: dose mg/kg 300-1200; route endotracheal. The format is functional, Canis lupus familiaris. The method in brief:
as §3

Data set [24] deals with Canis familiaris. The data set is described as follows: Bronchodilator activity in dog assessed as degree of inhibition of carbachol or histamine-induced bronchoconstriction at 140 to 280 mg/kg, iv relative to control. The format is functional, Canis lupus familiaris. The note with it: dose mg/kg 140-280. In a few lines: as §3
Data set [25] has as its system Canis familiaris. The data set is described as follows: Bronchodilator activity in dog assessed as degree of inhibition of carbachol or histamine-induced bronchoconstriction at 140 mg/kg, id relative to control. Format: functional. The note with it: Canis lupus familiaris, route intraduodenal. In a few lines:
as §3

Turning to `CC(C)(C)CC(=O)Oc1ccc([C@@H](O)CNC(C)(C)C)cc1OC(=O)CC(C)(C)C.Cl`, the Activity in data set [1] came to 20%. In addition, the Time in data set [2] was less than 1 h; in [3], more than 4 h; in data set [4] it was less than 5 h; in data set [5] it was less than 3 h. The inhibition in vivo at 200 mg/kg in data set [6] was more than 70%. For the same molecule, the “inhibition (INH)” value in data set [7] stood at 45%; in data set [8] it was 20%.

As to `CC(C)(C)NC[C@H](O)c1ccc(OC(=O)C2CCCCC2)c(OC(=O)C2CCCCC2)c1.Cl`, the Activity in [9] is 20%. Moreover, the Time in data set [10] is less than 3 h; in data set [11], less than 5 h. In data set [12], the “inhibition (INH)” value was determined as 45%.

As for `CC(C)(C)NC[C@H](O)c1ccc(OC(=O)c2ccccc2)c(OC(=O)c2ccccc2)c1.Cl`, the Activity in data set [13] is on record as 40%; in [14] it was 20%. The Time in data set [15] was 1 h; in [16], less than 4 h; in data set [17], 4 h. In addition, the “inhibition (INH)” value in data set [18] is 45%; in [19], more than 70%.

With `CS(=O)(=O)O.Cc1cccc(C(=O)Oc2ccc([C@@H](O)CNC(C)(C)C)cc2OC(=O)c2cccc(C)c2)c1`, the Time in data set [20] was less than 4 h; in data set [21], more than 3 h; in data set [22] it was 2 h. Also, the entries for the “inhibition (INH)” value in data set [23] and in data set [24] were 45% and more than 70%, respectively. Also, the inhibition in vivo at 140 mg/kg in data set [25] worked out at 45%.
